The source made the active and inactive calls. No cut-off for these calls is given here.
Tests used:
B16-F10 [1] = test: Inhibition of LPS-induced PGE2 production in mouse B16F10 cells at 6.25 uM incubated for 24 hrs by enzyme immunoassay; assay type: functional, cell-based
Outline: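 F10 cells treated for 24 h alongside LPS (1 µg/ml), test agent at 6.25 µM. Supernatant collected by centrifugation and PGE2 measured with a PGE2 enzyme immunoassay (ELISA) kit. Mean ± SD of three independent experiments.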

B16-F10 [2] = test: Induction of apoptosis in mouse B16F10 cells assessed as early apoptosis cells at 12.5 uM incubated for 48 hrs in presence of apoptosis inhibitor z-VAD-fmk by Annexin-V-FITC/propidium iodide staining-based flow cytometric analysis (reference value: 3.83%); assay type: functional
HEK-293T = test: Antiproliferative activity against human 293T cells incubated for 48 hrs by MTT assay; assay type: cell-based
Outline: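 MTT assay on F10 (murine melanoma), HeLa, A549, MCF-7 and 293T (human renal epithelium) cells. IC50 given as mean ± SD of three independent experiments.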

B16-F10 [3] = test: Induction of cell cycle arrest in mouse B16F10 cells assessed as cell accumulation at G2 phase at 12.5 uM incubated for 48 hrs by propidium iodide staining-based flow cytometric analysis (reference value: 22.43%); assay type: functional
B16-F10 [4] = test: Induction of cell cycle arrest in mouse B16F10 cells assessed as cell accumulation at S phase at 3.125 uM incubated for 48 hrs by propidium iodide staining-based flow cytometric analysis (reference value: 14.16%); assay type: functional
B16-F10 [5] = test: Induction of apoptosis in mouse B16F10 cells assessed as viable cells at 25 uM incubated for 48 hrs in presence of apoptosis inhibitor z-VAD-fmk by Annexin-V-FITC/propidium iodide staining-based flow cytometric analysis (reference value: 92.5%); assay type: functional; settings: B16-F10, 48 h, read-out: Activity
B16-F10 [6] = test: Induction of apoptosis in mouse B16F10 cells assessed as early apoptosis cells at 25 uM incubated for 48 hrs by Annexin-V-FITC/propidium iodide staining-based flow cytometric analysis (reference value: 2.93%); assay type: functional
Outline: (§1)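 F10 cells were exposed to 0, 3.125, 6.25, 12.5 or 25 µM for 48 h. Cells were stained with Annexin V/PI and read by flow cytometry. Data are mean ± SD of three independent experiments.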

B16-F10 [7] = test: Induction of apoptosis in mouse B16F10 cells assessed as late apoptosis cells at 25 uM incubated for 48 hrs by Annexin-V-FITC/propidium iodide staining-based flow cytometric analysis (reference value: 2.88%); assay type: functional; outline: as §1
[8] = Inhibition of 5-LOX assessed as calcium ionophore A23187-stimulated LTB4 production preincubated for 30 mins followed by calcium ionophore A23187 addition and measured after 30 mins by ELISA
B16-F10 [9] = test: Induction of apoptosis in mouse B16F10 cells assessed as viable cells at 6.25 uM incubated for 48 hrs in presence of apoptosis inhibitor z-VAD-fmk by Annexin-V-FITC/propidium iodide staining-based flow cytometric analysis (reference value: 92.5%); assay type: functional; settings: B16-F10, 48 h, read-out: Activity
B16-F10 [10] = test: Induction of apoptosis in mouse B16F10 cells assessed as early apoptosis cells at 3.125 uM incubated for 48 hrs in presence of apoptosis inhibitor z-VAD-fmk by Annexin-V-FITC/propidium iodide staining-based flow cytometric analysis (reference value: 3.83%); assay type: functional
B16-F10 [11] = test: Induction of apoptosis in mouse B16F10 cells assessed as viable cells at 3.125 uM incubated for 48 hrs by Annexin-V-FITC/propidium iodide staining-based flow cytometric analysis (reference value: 94%); assay type: functional; settings: B16-F10, 48 h, read-out: Activity; outline: as §1

For `NS(=O)(=O)c1ccc(-n2nc(C(=O)NCCCN3CCOCC3)cc2-c2ccc(C(F)(F)F)cc2)cc1`, the inhibition (B16-F10 [1]) was “Active”, the Activity (B16-F10 [2]) was 6.13% and the IC50 (HEK-293T) was 194 µM. The Activity (B16-F10 [3]) was 30.41%, the Activity (B16-F10 [4]) was 11.16% and the viability at 25 µM (B16-F10 [5]) was 78.8%. The Activity (B16-F10 [6]) was 40.8%, the Activity (B16-F10 [7]) was 6.11% and the IC50 [8] was 0.68 µM. It also gave a viability at 6.25 µM (B16-F10 [9]) of 88.8%, an Activity (B16-F10 [10]) of 4.31% and a viability at 3.125 µM (B16-F10 [11]) of 86.5%.

Source: ChEMBL document CHEMBL4346661, “Design, synthesis and evaluation of novel diaryl-1,5-diazoles derivatives bearing morpholine as potent dual COX-2/5-LOX inhibitors and antitumor agents” (Eur J Med Chem, 2019)
